Measured values as given in ChEMBL document CHEMBL3045352, “Papyracillic acid, a phytotoxic 1,6-dioxaspiro[4,4]nonene produced by Ascochyta agropyrina Var. nana, a potential mycoherbicide for Elytrigia repens biocontrol” (J Agric Food Chem, 2009).
Active and inactive are the calls of the source. No cut-off for these calls is given here.

Legend:
Assay type in all cases: functional, organism-based
Candida tropicalis [1] = assay: Antimicrobial activity against Candida tropicalis assessed as growth inhibition at 50 ug/disk
Method in brief: (§1)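 Paper-disk assay against C. tropicalis, X. campestris and B. subtilis. Standard testing used 50 μg per disk. For concentration dependence, doses ran from 1.5 to 100 μg/disk. Each bioassay was run twice with at least three replicates. Means were compared by Fisher's LSD.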

Bacillus subtilis [2] = assay: Antimicrobial activity against Bacillus subtilis assessed as zone of lysis at 50 ug/disk; method in brief: as §1
Xanthomonas campestris [3] = assay: Antimicrobial activity against Xanthomonas campestris assessed as zone of lysis at 50 ug/disk; method in brief: as §1
Cirsium arvense [4] = assay: Mycoherbicidal activity against Cirsium arvense (Canada thistle) assessed as decrease in length of necrotic lesions at 1 mg/ml by leaf-disk puncture assay
Method in brief: (§2)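 Leaf disk-puncture bioassay on leaves of host and nonhost plants. Compound was applied at 1 mg/mL, and necrosis was read 3 days post-application. Each bioassay was run twice with at least three replicates. Error bars are standard error, and means were compared by Fisher's LSD.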

Elymus repens [5] = assay: Mycoherbicidal activity against Elymus repens (couch grass) assessed as decrease in length of necrotic lesions at 1 mg/ml by leaf-disk puncture assay; method in brief: as §2
Cirsium arvense [6] = assay: Mycoherbicidal activity against Cirsium arvense (Canada thistle) assessed as decrease in length of necrotic lesions at 0.5 mg/ml by leaf-disk puncture assay
Method in brief: (§3)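 Dose-response leaf disk-puncture on E. repens and C. arvense leaves. Concentrations ran from 0.06 to 2 mg/mL (0.6-20 μg/disk), and necrotic symptoms were scored 2 days post-application. Each bioassay was run twice with at least three replicates. Means were compared by Fisher's LSD.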

Rumex confertus = assay: Mycoherbicidal activity against Rumex confertus (Asian dock) assessed as decrease in length of necrotic lesions at 1 mg/ml by leaf-disk puncture assay; method in brief: as §2
Candida tropicalis [7] = assay: Antimicrobial activity against Candida tropicalis assessed as growth inhibition at 6.25 ug/disk; method in brief: as §1
Elymus repens [8] = assay: Mycoherbicidal activity against Elymus repens (couch grass) assessed as decrease in length of necrotic lesions at 0.5 mg/ml by leaf-disk puncture assay; method in brief: as §3
Bacillus subtilis [9] = assay: Antimicrobial activity against Bacillus subtilis assessed as zone of lysis at 6.25 ug/disk; method in brief: as §1
Xanthomonas campestris [10] = assay: Antimicrobial activity against Xanthomonas campestris assessed as zone of lysis at 6.25 ug/disk; method in brief: as §1
Trifolium pratense = assay: Mycoherbicidal activity against Trifolium pratense (red clover) assessed as decrease in length of necrotic lesions at 1 mg/ml by leaf-disk puncture assay; method in brief: as §2
Sonchus arvensis = assay: Mycoherbicidal activity against Sonchus arvensis (field sow-thistle) assessed as decrease in length of necrotic lesions at 1 mg/ml by leaf-disk puncture assay; method in brief: as §2
Cannabis sativa = assay: Mycoherbicidal activity against Cannabis sativa (hemp) assessed as decrease in length of necrotic lesions at 1 mg/ml by leaf disk puncture assay; method in brief: as §2
Chenopodium album = assay: Mycoherbicidal activity against Chenopodium album assessed as decrease in length of necrotic lesions at 1 mg/ml by leaf-disk puncture assay; method in brief: as §2
Rosa pendulina = assay: Mycoherbicidal activity against Rosa pendulina assessed as decrease in length of necrotic lesions at 1 mg/ml by leaf-disk puncture assay; method in brief: as §2
Hordeum vulgare = assay: Mycoherbicidal activity against Hordeum vulgare (barley) assessed as decrease in length of necrotic lesions at 1 mg/ml by leaf-disk puncture assay; method in brief: as §2
Phleum pratense = assay: Mycoherbicidal activity against Phleum pratense (timothy grass) assessed as decrease in length of necrotic lesions at 1 mg/ml by leaf-disk puncture assay; method in brief: as §2
Taraxacum officinale = assay: Mycoherbicidal activity against Taraxacum officinale (dandelion) assessed as decrease in length of necrotic lesions at 1 mg/ml by leaf-disk puncture assay; method in brief: as §2

C=C1[C@H](C)[C@](C)(OC)O[C@]12OC(=O)C=C2OC was tested, and the “growth inhibition (GI)” value (Candida tropicalis [1]) was “Active”, the Activity (Bacillus subtilis [2]) was “Active” and the Activity (Xanthomonas campestris [3]) was “Active”. For the same compound, the Activity (Cirsium arvense [4]) was “Active” and the Activity (Elymus repens [5]) was “Active”.

With C=C(C(C)C(C)=O)C1(OC(C)=O)OC(=O)C=C1OC (stereo unspecified) the Activity (Bacillus subtilis [2]) was “Active”, the Activity (Xanthomonas campestris [3]) was “Active” and the Activity (Cirsium arvense [4]) was “Active”. For the same compound, the Activity (Elymus repens [5]) was “Active”.

In the case of C=C(C(=O)/C(=C\C(=O)OC)OC)C(C)C(C)=O (stereo unspecified), the Activity (Cirsium arvense [4]) is reported as “Active”.

In the case of COC1=CC(=O)O/C1=C(\COC(C)=O)C(C)C(C)=O (stereo unspecified), the Activity (Cirsium arvense [4]) is reported as “Active” and the Activity (Elymus repens [5]) is reported as “Active”.

With C=C1[C@H](C)[C@](C)(O)O[C@]12OC(=O)C=C2OC the Activity (Cirsium arvense [6]) was “Active”, the Activity (Rumex confertus) was “Active” and the “growth inhibition (GI)” value (Candida tropicalis [7]) was “Active”. For the same compound, the Activity (Elymus repens [8]) was “Active”, the Activity (Bacillus subtilis [9]) was “Active” and the Activity (Xanthomonas campestris [10]) was “Active”. For the same compound, the Activity (Cirsium arvense [4]) was “Active”, the Activity (Trifolium pratense) was “Active” and the Activity (Elymus repens [5]) was “Active”. The Activity (Sonchus arvensis) was “Active”, the Activity (Cannabis sativa) was “inactive” and the Activity (Chenopodium album) was “Active”. For the same compound, the Activity (Rosa pendulina) was “Active”, the Activity (Hordeum vulgare) was “Active” and the Activity (Phleum pratense) was “Active”. For the same compound, the Activity (Taraxacum officinale) was “Active”.

In the case of COC1=CC(=O)O/C1=C(/COC(C)=O)C(C)C(C)=O (stereo unspecified), the Activity (Bacillus subtilis [2]) is reported as “Active”, the Activity (Xanthomonas campestris [3]) is reported as “Active” and the Activity (Elymus repens [5]) is reported as “Active”.
